hERG rescue = shields human hERG channel from block by proarrhythmic agents. CHO-hERG, FluxOR thallium flux, dofetilide IC70 present. 310,000 tested, 0.51% active. activation (rescue from dofetilide block), less the hit threshold, % at 10 µM. Q12809;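 active = activation above the mean of controls blocked by dofetilide plus 5 SD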;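 also: thallium influx through hERG after potassium depolarization seen as dye fluorescence rise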
KCNQ1 inh = human KCNQ1 channel inhibition. P51787. CHO-K1 KCNQ1, FluxOR thallium flux fluorescence; stronger effect = higher value. B-score at 10 µM. 310,000 tested, 1.3% active. AID 2642;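 active = compounds whose thallium flux B-score, printed positive for inhibition, exceeds three library SD while starting fluorescence stays within three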;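 also: channel opened by potassium depolarization with thallium stimulus after 20 min compound exposure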
KCNK9 inh = blocks the human KCNK9 two-pore domain potassium channel | 310,000 tested, 1.2% active | HEK293 KCNK9, FluxOR thallium flux fluorescence; stronger effect = lower value | B-score at 10 µM;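 active = ratio B-score over 3 SD below the library mean, with starting fluorescence within 5 SD of its mean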;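 also: negative B-score means less thallium flux so channel inhibition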
Target sequence (Q9NPC2 whole entry, looked up, the tested form may be a part): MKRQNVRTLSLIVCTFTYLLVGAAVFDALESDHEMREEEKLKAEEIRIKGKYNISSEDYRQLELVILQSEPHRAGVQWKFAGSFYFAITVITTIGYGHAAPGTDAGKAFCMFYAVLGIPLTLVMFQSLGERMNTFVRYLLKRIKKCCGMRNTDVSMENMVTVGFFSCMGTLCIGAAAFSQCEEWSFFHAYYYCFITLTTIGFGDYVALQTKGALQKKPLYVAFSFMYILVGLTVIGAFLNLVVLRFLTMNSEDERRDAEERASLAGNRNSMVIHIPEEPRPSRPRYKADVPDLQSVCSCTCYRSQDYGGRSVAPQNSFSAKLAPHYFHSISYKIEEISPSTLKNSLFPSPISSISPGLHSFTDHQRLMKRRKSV
KCNQ1 act = potentiates or activates the human KCNQ1 potassium channel; B-score at 10 µM; 310,000 tested, 0.35% active; CHO-K1 KCNQ1, thallium flux FluxOR fluorescence; stronger effect = higher value; AID 2648;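 active = fluorescence ratio B-score, a plate-corrected score, at least three library SD, with initial intensity B-score within 5 SD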
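Schedule – 37 °C overnight plating, 90-min dark dye load, 20-min compound pretreatment · System – stable KCNQ1 CHO-K1 line · Probe or stimulus – thallium- and potassium-containing depolarizing buffer · Measured by – kinetic FluxOR fluorescence, 10 s baseline plus 110 s post-stimulus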
Kir21 block = Kir2.1 (mouse) channel inhibition; 310,000 tested, 0.85% active; AID 1672; HEK293-Kir2.1, FluxOR thallium flux fluorescence; stronger effect = lower value; P35561; B-score at 10 µM;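 active = fluorescence ratio B-score at or below minus 3 SD of library scores, with starting-brightness B-score within 2 SD, cut at about -4.2 in these data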;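 also: channel flux triggered by added potassium and thallium sulfate stimulus; B-score of peak minus minimum fluorescence over baseline after thallium stimulus; more negative B-score means stronger Kir2.1 block with less thallium influx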
KCNK3 inh = human KCNK3 channel inhibition, primary screen; CHO-KCNK3 thallium flux, FluxOR fluorescence; stronger effect = lower value; 340,000 tested, 0.84% active; B-score at 10 µM; O14649; AID 602410;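 active = B-score under library mean minus 4 SD, starting fluorescence ratio at most library mean plus 5 SD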;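 also: more negative B-score means stronger inhibition of thallium flux through KCNK3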
KCNK9 inh conf = confirmation of human KCNK9 potassium channel inhibitors; 4,900 tested, 43% active; inhibition, % at 10 µM; shares compounds with KCNK9 inh; AID 492992; HEK293 KCNK9 cells, FluxOR thallium flux fluorescence;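 active = thallium signal inhibited by more than 5 SD of the compound-free buffer control wells, on both duplicate plates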;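 also: 0% = assay buffer control wells without compound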
Kir2-1 spec = tests whether KCNK9 modulators also affect mouse Kir2.1; 4,900 tested, 4% active; inhibition, % at 10 µM; Kir2.1 cells, FluxOR thallium flux fluorescence; shares compounds with KCNK9 inh; AID 492993;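 active = thallium signal drop more than 5 SD beyond the mean of the no-compound control wells, seen in both duplicate plates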;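 also: signal is fluorescence rise after thallium addition divided by baseline fluorescence; plate controls were assay buffer only for no effect and full block by chlorpromazine control for full effect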
HEK293 Tl ctr = second check of KCNK9 modulator effects in non-induced HEK293 cells | inhibition, % at 10 µM | 4,900 tested, 40% active | FluxOR thallium flux | AID 492997 | shares compounds with KCNK9 inh;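 active = thallium signal drop beyond 5 SD of the untreated control mean, on both duplicate plates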;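 also: plate controls were buffer only IC0 wells for no effect and SID17386958 at its maximal inhibitory level for full effect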
An asterisk follows results filed as active; i = inactive; . = no result shown. Compounds with a hit are over-represented: about 3.7% of the library has one in this group of screens.

SMILES | hERG rescue | KCNQ1 inh | KCNK9 inh | KCNQ1 act | Kir21 block | KCNK3 inh | KCNK9 inh conf | Kir2-1 spec | HEK293 Tl ctr
S=C(c1cccs1)N1CCN(c2ccccc2)CC1 | . | . | . | . | . | i | . | . | .
Cc1ccc(NC(=O)CSCC(=O)Nc2cc(C(F)(F)F)ccc2N2CCOCC2)cc1 | -12 | i | i | i | -1.2 | i | . | . | .
COc1ccc(-c2coc3cc(OC(C)=O)ccc3c2=S)cc1 | . | . | . | . | . | i | . | . | .
CCNC(=S)N(CCc1c(C)[nH]c2ccc(F)cc12)Cc1cccnc1 | -13 | i | i | i | 1.2 | i | . | . | .
CCC(C(=O)NCCc1ccc(S(N)(=O)=O)cc1)c1ccccc1 (stereo not drawn) | -6 | i | i | i | 0.49 | i | . | . | .
Cc1ccc(/C=C/c2nnc(-c3ccc(C)cc3)o2)cc1 | -8 | i | i | i | -1.2 | i | . | . | .
COc1ccc(CN(Cc2cccn2C)S(=O)(=O)c2cccc(C(F)(F)F)c2)cc1 | -10 | 6* | -8.8* | i | 0.85 | i | 46%* | i | 34%*
S=C(N/N=C/c1ccc(Br)cc1)N1CCCCC1 | -5 | i | i | i | 2.1 | i | . | . | .
CCOC(=O)C1=C(C)N(C)C(=S)N(C)C1c1ccc(OC)cc1 (stereo not drawn) | -6 | i | i | i | 0.79 | i | . | . | .
CCOc1ccccc1CNC(=O)c1ccc2c(c1)N(CC)CCS2 | -12 | i | i | i | -0.37 | i | . | . | .
CC(=O)c1cn(CCOc2ccccc2C)c2ccccc12 | -8 | i | i | i | -1 | i | . | . | .
COCc1ccc(C(=O)N2CCCC(C(=O)c3ccc(Cl)cc3C)C2)o1 (stereo not drawn) | -9 | i | i | i | -3.1 | i | i | i | i
O=C(c1cc(COc2cccc(C(F)(F)F)c2)on1)N1CCC(c2ccccc2)CC1 | -5 | i | i | i | 1.2 | i | . | . | .
CCn1nnc2cc(C(=O)N3CCC(C(=O)OC)CC3)ccc21 | . | . | . | . | . | i | . | . | .
O=C1OC(Sc2ccccc2)(c2ccccc2)c2ccccc21 (stereo not drawn) | . | . | . | . | . | i | . | . | .
CC(C)C(=O)Nc1ccc(C(=O)c2ccccc2)cc1 | -10 | i | i | i | 0.08 | i | . | . | .
c1ccc(Cc2noc(CN3CCN(Cc4ccc5c(c4)OCO5)CC3)n2)cc1 | -11 | i | i | i | -1.1 | i | i | i | i
O=C(O)c1ccc(N/N=C/c2ccc(-c3ccc(Cl)cc3Cl)o2)cc1 | -10 | i | i | i | 1.3 | i | i | i | i
O=c1/c(=C\c2cccc(O)c2)sc2nc(-c3ccccc3)c(-c3ccccc3)n12 | -6 | i | -10* | i | -0.97 | i | 43%* | i | 28%*
COn1c(=O)c(-c2ccccc2)[n+]([O-])c2ccccc21 | -2 | i | i | i | 0.61 | i | . | . | .
Fc1ccc(/C=C/c2nnc(-c3cccs3)o2)cc1 | -3 | i | -8.7* | i | -0.03 | i | 33%* | i | i
COc1ccc(C(=O)C2CCCN(C(=O)CCc3scnc3C)C2)c(C)c1 (stereo not drawn) | -10 | i | i | i | -1.7 | i | i | i | i
Cc1ccc(-c2ocnc2C(=O)Nc2ccccc2NC(=O)c2ccccn2)cc1 | -7 | i | i | i | 1.9 | i | . | . | .
CCCCn1c(SCC(=O)Nc2cc(C)on2)nc2ccsc2c1=O | -7 | i | i | i | -0.36 | i | . | . | .
c1ccc(Cc2noc(CN3CCCN(C4Cc5ccccc5C4)CC3)n2)cc1 | -17 | i | i | i | 0 | i | . | . | .
SMILES | hERG rescue | KCNQ1 inh | KCNK9 inh | KCNQ1 act | Kir21 block | KCNK3 inh | KCNK9 inh conf | Kir2-1 spec | HEK293 Tl ctr
C1CCN(CC2CCCCN2)CC1 (stereo not drawn) | . | . | . | . | . | i | . | . | .
CC(OC(=O)c1ccccc1NS(=O)(=O)c1cccc(C(F)(F)F)c1)C(=O)N(C)Cc1ccccc1 (stereo not drawn) | -9 | i | -13* | i | 1.5 | i | 64%* | i | 31%*
COc1ccc(NC(=O)c2ccco2)cc1S(=O)(=O)N1CCCCC1 | -6 | i | i | i | 0.01 | i | i | i | i
N#Cc1nc(Cc2ccccc2)oc1N1CCN(c2cccc(Cl)c2)CC1 | -9 | i | -11* | i | 0.32 | i | 38%* | i | i
Cc1ccccc1CN1CCN(Cc2ccccc2C(F)(F)F)CC1 | -14 | i | i | i | -0.23 | i | i | i | i
CCC(C)N(C(=O)Cn1nnc2ccccc21)C(C(=O)Nc1ccc(F)cc1)c1cccc(OC)c1 (stereo not drawn) | -4 | i | -9.2* | i | 1.3 | i | 36%* | i | i
C[C@]12CCC[C@H](O1)c1c(cc3c(c1O)C(=O)c1c(O)cc(O)cc1C3=O)O2 | -5 | 14* | -12* | i | 0.05 | -10* | 58%* | i | 42%*
Cc1ccccc1S(=O)(=O)N1[C@@H](c2ccc(F)cc2)C(C(=O)O)=CC[C@H]1c1ccc(Cl)cc1 | . | . | . | . | . | i | . | . | .
COc1c2c(c(OC)c3c1c(=O)c1ccccc1n3C)OCO2 | . | . | . | . | . | i | . | . | .
CCC(C(=O)N1CCN(c2cccc(Cl)c2)CC1)c1ccccc1 (stereo not drawn) | -8 | i | -11* | i | 0.15 | -11* | 50%* | i | 32%*
C/C(=N\N1CCN(c2ccc(Cl)cc2)CC1)c1cccc([N+](=O)[O-])c1 | -1 | i | -11* | i | 1.2 | i | 44%* | i | 30%*
COc1cc(SC#N)ccc1N=Cc1c(C)[nH]n(-c2ccc(C)c(C)c2)c1=O | -4 | i | i | i | 0.89 | i | i | i | i
CCOC(=O)C1NC(=O)CC1c1ccccc1 (stereo not drawn) | -9 | i | i | i | -0.47 | i | . | . | .

Source: PubChem (Johns Hopkins Ion Channel Center)
